# G6PDH CS: L. mesenteroides G6PDH inhibitors, counter-screen for G6PDH-coupled screening assays, biochemical, Leuconostoc mesenteroides enzyme; Purified L. mesenteroides G6PDH, diaphorase/resazurin coupled fluorescence, 45 min; glucose-6-phosphate dehydrogenase [Leuconostoc mesenteroides]; actives 0.12% (n = 200,000); inhibition, % at 5 µM; AID 1020, 2008
# Diaphorase act: compounds boosting diaphorase resazurin reduction – biochemical, uHTS, resorufin fluorescence, counter-screen for diaphorase-coupled primary assays, primary screen | Diaphorase/resazurin coupled assay, 16 min; stronger effect = higher value; 1 = vehicle wells, 0 = NADH-free wells | actives 0.005% (n = 190,000) | AID 1229, 2008 | activation factor at 20 µM;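 active = diaphorase activity raised at least twofold by the compound at 20 µM; inactive = activation factor below 2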
#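 Material: bacterial diaphorase enzyme (C. kluyveri); amount: enzyme 0.07 U/mL final; reagent: NADH substrate 0.114 mM plus resazurin dye 0.1 mM, final; doses: single compound dose of 20 µM, 1% DMSO final; timing: 16 min enzyme reaction, ambient temperature; measured by: fluorescence of resorufin, 544 nm excitation, 590 nm emission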
# L major viab: Leishmania major promastigote growth inhibition, primary screen; Leishmania major promastigotes, resazurin fluorescence viability; inhibition, % at 10 µM; actives 9% (n = 200,000);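 note: promastigotes grown with compound for 44 hours at 28 °C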
# Redox H2O2 prof: compounds producing H2O2 with reducing agent – biochemical, NIH compound library profiling, artefact control for MLSCN library redox annotation, primary screen. AID 878, 2007. DTT-dependent redox cycling H2O2, phenol red/HRP absorbance; 100% = 100 µM peroxide control, 0% = buffer. actives 0.03% (n = 200,000). activation, % at 10 µM;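 active = activation of at least 50% relative to the plate's high and low controls in the primary single-dose screen; inactive = activation below 50%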;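 note: compound incubated with DTT at 0.8 mM final as the reducing agent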
# PfGluPho inh: PfG6PD enzyme inhibitors, primary screen, biochemical, fluorescence intensity, uHTS; actives 0.78% (n = 350,000); PfGluPho enzyme, NADPH resazurin-diaphorase fluorescence; inhibition, % at 20 µM;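 active = inhibition reaching at least a set limit at 20 µM in the primary screen, cut at about 59% in these data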;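 note: 0% = DMSO wells with substrate and 100% = DMSO wells lacking glucose-6-phosphate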
# Diaph inh CS: diaphorase inhibitors and chemical oxidizers, primary screen, counter-screen for diaphorase-coupled primary assays, biochemical, uHTS, resorufin fluorescence; diaphorase resazurin-to-resorufin fluorescence, NADH, 16 min; bacterial (C. kluyveri) enzyme, not human; AID 1217, 2008; actives 0.69% (n = 190,000); inhibition, % at 20 µM;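 active = primary screen inhibition at 20 µM above a set limit, cut at about 50% in these data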;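 note: plate controls were DMSO with full reaction for no effect and wells lacking NADH for full effect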
#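 Benchmarks: positive control wells lacking NADH, neutral wells with DMSO only. System: bacterial diaphorase enzyme (C. kluyveri). Input: 0.14 U/mL diaphorase, enzyme working solution. Detection: resorufin fluorescence, excitation 544 nm, emission 590 nm. Times: 16-min room-temperature incubation before reading.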
# PfG6PD confirm: PfG6PD inhibitors, hit retest, confirmation, biochemical, fluorescence intensity, single concentration | recombinant PfGluPho, NADPH-diaphorase-resazurin fluorescence | inhibition, % at 20 µM | shares compounds with PfGluPho inh | actives 34% (n = 2,400);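 active = inhibition of at least 50% at 20 µM in any single replicate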;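 note: 0% = DMSO with substrate and 100% = DMSO lacking glucose-6-phosphate substrate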
# Diaphorase 10uM: diaphorase inhibitors and chemical oxidizers, confirmation, counter-screen for P. falciparum G6PD inhibitor project, biochemical, fluorescence intensity, 10 µM NADPH; inhibition, % at 20 µM; shares compounds with PfGluPho inh; diaphorase-coupled resazurin reduction, NADPH 10 uM; actives 39% (n = 820); AID 504862, 2011;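 active = average inhibition reaching 50% or more with the compound at 20 µM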;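 note: resorufin red fluorescence formed as diaphorase reduces resazurin using NADPH; 0% = DMSO with enzyme and 100% = DMSO without enzyme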
# Diaphorase 30uM: diaphorase inhibitors and chemical oxidizers, confirmation, counter-screen for P. falciparum G6PD inhibitor project, biochemical, fluorescence intensity, 30 µM NADPH; inhibition, % at 20 µM; shares compounds with PfGluPho inh; Diaphorase/resazurin coupled assay, resorufin fluorescence; actives 29% (n = 820);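 active = inhibition averaging 50% or more, tested at 20 µM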;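 note: 0% = DMSO with enzyme and 100% = DMSO wells lacking diaphorase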
# The depositor's hits bear a star; / = no result given. The sample as a whole holds a higher share of hits than the screen did. Cut-off read from the data, not from the text of the source, unless noted: active = inhibition above about 50%; inactive = the rest.
SMILES,G6PDH CS,Diaphorase act,L major viab,Redox H2O2 prof,PfGluPho inh,Diaph inh CS,PfG6PD confirm,others
OCCC1CN(Cc2nc3c(s2)CCCC3)CCN1Cc1ccccc1 (stereo not given),/,/,/,/,15,/,/,
O=C(CCNc1ccc(Cl)cc1)c1cccs1,0,0.8,32,0,14,17,/,
COc1ccc(CNC(=O)CN(c2ccccc2)S(=O)(=O)c2ccccc2[N+](=O)[O-])cc1,10,0.8,0,0,-18,18,/,
O=C(c1ccccc1)c1ccc(C(=O)N2CCN(c3ccc(O)cc3)CC2)cc1,/,/,/,/,61*,/,7,
COc1ccc(C(C(=O)NC(C)(C)C)N(C(=O)CNC(=O)c2cccs2)c2cccnc2)cc1OC (stereo not given),/,/,/,/,-7,/,/,
CCOc1ccc(N(CC(=O)NCCc2ccccc2)C(=O)CCC(=O)Nc2nccs2)cc1,/,/,/,/,7,/,/,
COc1ccc2nc(NC(=S)N(C)C)sc2c1,4,0.9,-2,1,70*,5,13,
COC(=O)c1c(NC(=O)c2ccc([N+](=O)[O-])o2)sc2c1CCN(C(C)C)C2,/,/,/,/,68*,/,20,
Cc1cc(C)c2c(=O)n3c(nc2c1)C(Cc1ccccc1)NC(=O)c1cccnc1-3 (stereo not given),/,/,/,/,59*,/,4,
Cn1cc(S(=O)(=O)CC(=O)Nc2ccc(Br)cc2)c2ccccc21,10,0.8,12,5,87*,17,39,
CC(C)N1CCc2c(sc(NC(=O)c3ccc(S(=O)(=O)N4CCOCC4)cc3)c2C#N)C1,10,0.8,-7,0,8,18,/,
NC(=S)N/N=C/c1c[nH]c2ccc(OCc3ccccc3)cc12,/,/,/,/,60*,/,27,
CCNCc1nc2cc(Cl)ccc2c(=O)[nH]1,9,0.9,-15,-1,-2,6,/,
CNc1cccnc1C=NNC(N)=S,/,/,/,/,74*,/,23,
O=C(C[C@H]1C[C@H](C(=O)N2CCCCC2)[C@@]2(CCc3ccccc3)c3[nH]c4ccc(Cl)cc4c3CCN2C1=O)NCc1ccco1,/,/,/,/,9,/,/,
O=C(CCc1ccccc1)NNC(=S)NC(=O)c1ccccc1,-2,0.6,25,-4,-1,43,/,
COC(=O)c1cc2c(n1S(=O)(=O)c1ccc(C)cc1)C(=O)C(=O)c1[nH]cc(C(=O)OCc3ccccc3)c1-2,/,/,/,/,77*,/,50*,Diaphorase 10uM=36;Diaphorase 30uM=37
CC(=O)c1cccc(OCC(=O)c2cc(C)n(-c3cc(C)on3)c2C)c1,5,0.9,2,1,117*,9,62*,Diaphorase 10uM=62*;Diaphorase 30uM=55*
COc1cc(-c2cc(OC)c(O)c(OC)c2)cc(OC)c1O,/,/,/,/,100*,/,72*,Diaphorase 10uM=7;Diaphorase 30uM=1
COC(=O)c1ccc(CNCC(=O)Nc2ccc(C(=O)OC)cc2)cc1,16,0.9,-4,0,-7,6,/,
Cc1nc2ccc(NC(=O)N3CCCCC3)cc2nc1C,4,0.8,8,0,-3,23,/,
COc1ccc([N+](=O)[O-])cc1NC(=O)CSCc1cc(C)cc(C)c1,-11,0.8,6,0,59*,23,16,
CCOc1ccc(CN(C(=O)c2ccccn2)c2ccc(OC)c(Cl)c2)cc1,/,/,/,/,0,/,/,
Oc1cccc(CN2CCOCC2)c1O,/,/,/,/,12,/,/,
Cc1ccc(OCc2n[nH]c(=S)n2N)cc1C,7,1,-5,-1,17,-1,/,
SMILES,G6PDH CS,Diaphorase act,L major viab,Redox H2O2 prof,PfGluPho inh,Diaph inh CS,PfG6PD confirm,others
C/C(Cn1cnc([N+](=O)[O-])n1)=N\NC(=O)c1ccccc1O,11,1,7,-1,11,-4,/,
N#Cc1nn(-c2ccccc2)nc1N1CCCCC1,11,0.9,-5,0,-16,12,/,
Oc1cccc(C=Nc2cccc3ccccc23)c1O,/,/,/,/,45,/,/,
CNC(=O)c1c(NC(=O)CCS(=O)(=O)c2ccc(C)cc2)sc2c1CCN(C(=O)OC)C2,/,/,/,/,14,/,/,
Cc1cc(C)c2c(=O)n(CC(=O)Nc3ccc(Cl)cc3)sc2n1,/,/,/,/,112*,/,96*,Diaphorase 10uM=-18;Diaphorase 30uM=5
Nc1nc(=S)c2[nH]c(=S)[nH]c2[nH]1,/,/,/,/,67*,/,21,
COc1cccc(CN2C[C@]34C=C[C@@H](C[C@@H]3S2(=O)=O)O4)c1,/,/,/,/,-13,/,/,
O=C(c1ccc(CS(=O)c2ccccc2Cl)o1)N1CCN(C2CCCCC2)CC1 (stereo not given),/,/,/,/,-4,/,/,
N#Cc1ccc(Oc2cccc3cccnc23)c([N+](=O)[O-])c1,/,/,/,/,102*,/,70*,Diaphorase 10uM=64*;Diaphorase 30uM=43
COc1cnn(-c2ccccc2)c(=O)c1SCc1ccc(Cl)cc1Cl,-3,0.7,23,-4,66*,29,-3,
CCn1c(C)c(C(C)=O)c(N2CCN(c3ccccc3)CC2)nc1=S,6,0.8,8,0,-2,22,/,
COCCNC(=S)N(CCc1c(C)[nH]c2ccc(F)cc12)Cc1ccc(C)cc1,/,/,/,/,23,/,/,
CCN(CC(=O)Nc1ccccc1C(F)(F)F)C(=O)c1ccc2[nH]c3c(c2c1)CC(C)CC3 (stereo not given),/,/,/,/,90*,/,37,
Cc1cc(C)cc(OC(C)C(=O)Nc2ccc(S(=O)(=O)Nc3cc(C)nc(C)n3)cc2)c1 (stereo not given),/,/,/,/,-22,/,/,
O=Nc1c(O)ccc2cc(S(=O)(=O)O)ccc12,/,/,/,/,102*,/,90*,Diaphorase 10uM=76*;Diaphorase 30uM=73*
COc1ccccc1NC(=O)C(=N\O)/C(C)=N/O,1,0.8,-2,0,-1,18,/,
C/C(=N\Nc1ccc([N+](=O)[O-])cc1)c1ccc(O)cc1,-1,0.8,22,-2,66*,20,2,
O=C(Nc1nnc(S(=O)(=O)N2CCOCC2)s1)c1ccccc1,/,/,/,/,63*,/,31,

# Assay outcomes as filed in PubChem BioAssay.
